What is called MIC is the lowest concentration found to suppress growth.

Converted amounts (≈) assume the structure as drawn. Where only a bound is given, the exact number is not on record here.

The text below walks through data of ChEMBL document CHEMBL1629571, “High prevalence of plasmid-mediated quinolone resistance determinants qnr, aac(6')-Ib-cr, and qepA among ceftiofur-resistant Enterobacteriaceae isolates from companion and food-producing animals” (2009).

Test [1] deals with Klebsiella pneumoniae. The test can be described thus: Antimicrobial activity against Klebsiella pneumoniae D10 expressing aac(6')-Ib-cr, qnrB4, CTX-M-1G and DHA-1 genes by agar dilution method. Format: functional. In general terms: In agar dilution the substance is mixed into plates at graded concentrations.
Test [2] relates to Citrobacter freundii. The test can be described thus: Antimicrobial activity against Citrobacter freundii D26 expressing qnrB6 and CTX-M-9G genes by agar dilution method. Format: functional. In a few lines: (§1)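 Agar dilution MICs per CLSI guidelines, with E. coli ATCC 25922 as the quality-control strain. Isolates were ceftiofur-resistant (MIC ≥ 8 μg/ml) Enterobacteriaceae from diseased companion or food-producing animals in Guangdong, China. They were identified biochemically and with Biolog Microlog, and PMQR and β-lactamase genes were typed by PCR and sequencing.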

In test [3] the test system is Escherichia coli. The test can be described thus: Antimicrobial activity against Escherichia coli Du19 expressing qnrB6 and CTX-M-9G genes by agar dilution method. Format: functional. In a few lines:
as §1

For test [4], the system named is Escherichia coli. The test can be described thus: Antimicrobial activity against Escherichia coli PA11 expressing aac(6')-Ib-cr, qnrS1 and qepA genes by agar dilution method. Type of test: functional. The gist of the method: as §1
The test system of test [5] is Escherichia coli. Put plainly: Antimicrobial activity against Escherichia coli J53 by agar dilution method. Format: functional.
Test [6] has as its system Escherichia coli. Put plainly: Antimicrobial activity against Escherichia coli J53 transformed with pHND1 carrying DHA-1 gene by agar dilution method. Format: functional. In a few lines:
(§2)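 Transconjugants came from liquid mating of qnr-positive donors into E. coli J53Azi^r. They were selected on tryptic soy agar with sodium azide (100 μg/ml) plus sulfamethoxazole (300 μg/ml) or ampicillin (100 μg/ml). MICs were determined by CLSI agar dilution, with E. coli ATCC 25922 as the quality control strain.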

The test system of test [7] is Escherichia coli. Put plainly: Antimicrobial activity against Escherichia coli J53 transformed with pHND2 carrying qnrB6 and CTX-M-9G genes by agar dilution method.
Test [8] relates to Escherichia coli. Put plainly: Antimicrobial activity against Escherichia coli J53 transformed with pHND3 carrying qnrB6 gene by agar dilution method. Format: functional. The gist of the method: as §2
For test [9], the system named is Escherichia coli. The test can be described thus: Antimicrobial activity against Escherichia coli J53 transformed with pHNDU1 carrying qnrB6 gene by agar dilution method. Type of test: functional. The gist of the method:
as §2

Test [10] deals with Escherichia coli. Put plainly: Antimicrobial activity against Escherichia coli J53 transformed with pHNPA1 carrying qnrB6 gene by agar dilution method.
Test [11] has as its system Klebsiella pneumoniae. The test can be described thus: Antimicrobial activity against Klebsiella pneumoniae D24 expressing qnrB6 and CTX-M-9G genes by agar dilution method.
Test [12] has as its system Klebsiella pneumoniae. Put plainly: Antimicrobial activity against Klebsiella pneumoniae C1 expressing aac(6')-Ib-cr gene by agar dilution method.
For test [13], the system named is Klebsiella pneumoniae. Put plainly: Antimicrobial activity against Klebsiella pneumoniae C7 expressing aac(6')-Ib-cr gene by agar dilution method.
Test [14] concerns Escherichia coli. The test can be described thus: Antimicrobial activity against Escherichia coli D71 expressing qepA, CTX-M-1G and CTX-M-9G genes by agar dilution method.
In test [15] the test system is Escherichia coli. The test can be described thus: Antimicrobial activity against Escherichia coli P498 expressing qnrS1 gene by agar dilution method.
Test [16] deals with Escherichia coli. The test can be described thus: Antimicrobial activity against Escherichia coli Chi197 expressing aac(6')-Ib-cr and CTX-M-9G genes by agar dilution method.
For test [17], the system named is Escherichia coli. The test can be described thus: Antimicrobial activity against Escherichia coli PA09 expressing aac(6')-Ib-cr gene by agar dilution method.
Test [18] deals with Escherichia coli. The test can be described thus: Antimicrobial activity against Escherichia coli PA14 expressing aac(6')-Ib-cr and qepA genes by agar dilution method.
The test system of test [19] is Klebsiella pneumoniae. The test can be described thus: Antimicrobial activity against Klebsiella pneumoniae D24 expressing aac(6')-Ib-cr and CTX-M-9G genes by Etest.
Test [20] concerns Citrobacter freundii. The test can be described thus: Antimicrobial activity against Citrobacter freundii D26 expressing qnrB6 and CTX-M-9G genes by Etest. Format: functional.
The test system of test [21] is Escherichia coli. The test can be described thus: Antimicrobial activity against Escherichia coli PA11 expressing aac(6')-Ib-cr, qnrS1 and qepA genes by Etest. Type of test: functional.

Turning to `CO/N=C(\C(=O)N[C@@H]1C(=O)N2C(C(=O)O)=C(CSC(=O)c3ccco3)CS[C@H]12)c1csc(N)n1` [CEFTIOFUR], the MIC in the test with Klebsiella pneumoniae [1] was 128 µg/mL (≈ 244 µM); in the test on Citrobacter freundii [2], 128 µg/mL (≈ 244 µM); in the test with Escherichia coli [3], 128 µg/mL (≈ 244 µM); with Escherichia coli [4], above 128 µg/mL; against Escherichia coli [5] it was 0.25 µg/mL (≈ 0.477 µM); against Escherichia coli [6], 0.5 µg/mL (≈ 0.955 µM). Moreover, the MIC against Escherichia coli [7] is 64 µg/mL (≈ 122 µM); with Escherichia coli [8] it was 0.25 µg/mL (≈ 0.477 µM); against Escherichia coli [9], 0.25 µg/mL (≈ 0.477 µM); in the test with Escherichia coli [10], 0.5 µg/mL (≈ 0.955 µM); against Klebsiella pneumoniae [11], above 128 µg/mL.
In the case of `CC(C)(O/N=C(\C(=O)N[C@@H]1C(=O)N2C(C(=O)[O-])=C(C[n+]3ccccc3)CS[C@H]12)c1csc(N)n1)C(=O)O` [CEFTAZIDIME], the minimal inhibitory concentration (MIC) came out at 128 µg/mL (≈ 234 µM) in the test on Klebsiella pneumoniae [1]; 1 µg/mL (≈ 1.83 µM) with Citrobacter freundii [2]; 16 µg/mL (≈ 29.3 µM) against Escherichia coli [3]; 32 µg/mL (≈ 58.5 µM) with Escherichia coli [4]; 0.125 µg/mL (≈ 0.229 µM) in the test with Escherichia coli [5]; 0.25 µg/mL (≈ 0.457 µM) against Escherichia coli [6]. In addition, the MIC in the test on Escherichia coli [7] was 1 µg/mL (≈ 1.83 µM); against Escherichia coli [8], 0.125 µg/mL (≈ 0.229 µM); with Escherichia coli [9], 0.5 µg/mL (≈ 0.915 µM); in the test with Escherichia coli [10], 1 µg/mL (≈ 1.83 µM); with Klebsiella pneumoniae [11], 2 µg/mL (≈ 3.66 µM).
For GENTAMICIN, the minimum inhibitory concentration (MIC) was above 128 µg/mL with Klebsiella pneumoniae [1]; above 128 µg/mL with Citrobacter freundii [2]; above 128 µg/mL with Escherichia coli [3]; above 256 µg/mL in the test on Escherichia coli [4]; 0.125 µg/mL in the test on Escherichia coli [5]; above 128 µg/mL against Escherichia coli [6]. Further, the MIC is 16 µg/mL against Escherichia coli [8] and above 128 µg/mL with Escherichia coli [9].
On to `CO/N=C(\C(=O)N[C@@H]1C(=O)N2C(C(=O)O)=C(COC(C)=O)CS[C@H]12)c1csc(N)n1` [CEFOTAXIME], for which the MIC in the test on Klebsiella pneumoniae [1] amounted to 128 µg/mL (≈ 281 µM); with Citrobacter freundii [2], 64 µg/mL (≈ 141 µM); in the test on Escherichia coli [3], 128 µg/mL (≈ 281 µM); against Escherichia coli [4], 16 µg/mL (≈ 35.1 µM); against Escherichia coli [5], 0.06 µg/mL (≈ 0.132 µM); with Escherichia coli [6], 0.125 µg/mL (≈ 0.274 µM). The MIC against Escherichia coli [7] came to 32 µg/mL (≈ 70.3 µM); against Escherichia coli [8] it was 0.06 µg/mL (≈ 0.132 µM); with Escherichia coli [9], 1 µg/mL (≈ 2.2 µM); against Escherichia coli [10], 0.5 µg/mL (≈ 1.1 µM); against Klebsiella pneumoniae [11], 64 µg/mL (≈ 141 µM).
`NCC[C@H](O)C(=O)N[C@@H]1C[C@H](N)[C@@H](O[C@H]2O[C@H](CN)[C@@H](O)[C@H](O)[C@H]2O)[C@H](O)[C@H]1O[C@H]1O[C@H](CO)[C@@H](O)[C@H](N)[C@H]1O` [AMIKACIN]: the minimal inhibitory concentration (MIC) is above 128 µg/mL against Klebsiella pneumoniae [1]; above 128 µg/mL against Citrobacter freundii [2]; above 128 µg/mL with Escherichia coli [3]; above 256 µg/mL in the test with Escherichia coli [4]; 0.5 µg/mL (≈ 0.854 µM) in the test on Escherichia coli [5]; above 128 µg/mL in the test on Escherichia coli [6]. The minimum inhibitory concentration (MIC) was 0.5 µg/mL (≈ 0.854 µM) in the test with Escherichia coli [7]; 1 µg/mL (≈ 1.71 µM) in the test on Escherichia coli [8]; above 128 µg/mL against Escherichia coli [9]; 0.25 µg/mL (≈ 0.427 µM) against Escherichia coli [10]; 2 µg/mL (≈ 3.42 µM) in the test with Klebsiella pneumoniae [11].
On to `O=C(O)c1cn(C2CC2)c2cc(N3CCNCC3)c(F)cc2c1=O` [CIPROFLOXACIN], for which the MIC is 8 µg/mL (≈ 24.1 µM) in the test on Klebsiella pneumoniae [12]; 8 µg/mL (≈ 24.1 µM) against Klebsiella pneumoniae [13]; 4 µg/mL (≈ 12.1 µM) with Citrobacter freundii [2]; 64 µg/mL (≈ 193 µM) in the test with Escherichia coli [14]; 64 µg/mL (≈ 193 µM) against Escherichia coli [3]; 64 µg/mL (≈ 193 µM) against Escherichia coli [15]. Besides, the MIC in the test with Escherichia coli [16] was 64 µg/mL (≈ 193 µM); with Escherichia coli [17], 64 µg/mL (≈ 193 µM); in the test on Escherichia coli [4] it was above 128 µg/mL; in the test with Escherichia coli [18], above 128 µg/mL; against Klebsiella pneumoniae [19], 2 µg/mL (≈ 6.04 µM); against Citrobacter freundii [20] it was 4 µg/mL (≈ 12.1 µM). Besides, the MIC with Escherichia coli [21] was above 128 µg/mL; against Klebsiella pneumoniae [11] it was 2 µg/mL (≈ 6.04 µM).
In the case of `CCn1cc(C(=O)O)c(=O)c2ccc(C)nc21` [NALIDIXIC ACID], the MIC against Klebsiella pneumoniae [1] is above 128 µg/mL; with Citrobacter freundii [2], 128 µg/mL (≈ 551 µM); in the test with Escherichia coli [3], above 128 µg/mL; with Escherichia coli [4], above 128 µg/mL; in the test on Escherichia coli [5], 4 µg/mL (≈ 17.2 µM); in the test on Escherichia coli [6], 16 µg/mL (≈ 68.9 µM). Besides, the MIC with Escherichia coli [7] came out at 16 µg/mL (≈ 68.9 µM); against Escherichia coli [8] it was 4 µg/mL (≈ 17.2 µM); against Escherichia coli [9] it was 64 µg/mL (≈ 276 µM); against Escherichia coli [10] it was 32 µg/mL (≈ 138 µM); against Klebsiella pneumoniae [11] it was 64 µg/mL (≈ 276 µM).
